Experimental data as given in ChEMBL document CHEMBL2069284, “Synthesis and selective anticancer activity of steroidal glycoconjugates” (Eur J Med Chem, 2012).

Legend:
[1] = system: HeLa; assay: Antiproliferative activity against human HeLa cells after 24 hrs by crystal violet staining-based method; type: functional, cell-based
Outline: (§1)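 Cells were cultured in RPMI-1640 with 5% newborn calf serum and benzylpenicillin at 37 °C, 5% CO2, and used in exponential growth. Cells were seeded at 7500/well, grown 24 h, then exposed to a concentration range. Controls received 1% DMSO vehicle. After 24 h, growth was read by crystal violet staining as absorbance at 590 nm, and IC50 was derived.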

[2] = system: Ca-Ski; assay: Antiproliferative activity against human CaSki cells after 24 hrs by crystal violet staining-based method; type: functional, cell-based; outline: as §1
[3] = (§2) Antiproliferative activity against human ViBo cells after 24 hrs by crystal violet staining-based method; type: functional, cell-based; outline: as §1
[4] = system: ViBo; assay: as §2; type: functional, cell-based; outline: as §1
[5] = system: HeLa; assay: Cytotoxicity against human HeLa cells assessed as LDH release at antiproliferative IC50 after 24 hrs; type: cell-based
Outline: (§3)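 Membrane damage was measured as LDH released into the culture supernatant 24 h after treatment; Triton X-100 lysis served as the total-lysis reference and DMSO as the vehicle control. For HeLa, CaSki and ViBo, 7500 cells/well were seeded and the medium was replaced after 24 h before treatment. Data are mean ± SD of three independent experiments in triplicate, analyzed by ANOVA with Tukey's test.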

[6] = system: Ca-Ski; assay: Cytotoxicity against human CaSki cells assessed as LDH release at antiproliferative IC50 after 24 hrs; type: cell-based; outline: as §3
[7] = Cytotoxicity against human ViBo cells assessed as LDH release at antiproliferative IC50 after 24 hrs; type: cell-based; outline: as §3
[8] = system: PBMC; assay: Antiproliferative activity against PHA-stimulated and CFSE-labeled human PBMC assessed as proliferation of enriched lymphocyte population at antiproliferative IC50 after 72 hrs by flow cytometric analysis (reference value: 90.13%); type: cell-based
Outline: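 Enriched lymphocytes from a normal blood donor were obtained by removing cells adherent after 1 h at 37 °C, 5% CO2, then resuspended in RPMI-1640 at 1 × 10⁶ cells/mL. Cells were CFSE-labeled for 15 min at room temperature in the dark, PHA-stimulated and/or treated, and plated at 2 × 10⁵ cells/well with five replicates. After 72 h at 37 °C, cells were PBS-washed, fixed in 1% formaldehyde, and analyzed by flow cytometry (≥20,000 events).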

[9] = Cytotoxicity against human lymphocytes assessed as LDH release at antiproliferative IC50 after 24 hrs; type: cell-based; settings: lymphocyte; outline: as §3

IC50 [1] [µM]	SMILES	inhibition [1]	IC50 [2] [µM]	inhibition [2]	IC50 [3] [µM]	inhibition [4]	Activity [5]	Activity [6]	Activity [7]	Activity [8] [%]	Activity [9]
81	CC(=O)N[C@H]1[C@H](O[C@H]2CC[C@@]3(C)C(=CC[C@H]4[C@@H]5C[C@@H]6O[C@]7(CC[C@@H](C)CO7)[C@@H](C)[C@@H]6[C@@]5(C)CC[C@@H]43)C2)O[C@H](CO)[C@@H](O)[C@@H]1O	Dose-dependent effect	80	Dose-dependent effect	81	Dose-dependent effect	Non-toxic	Non-toxic	Non-toxic	72.58	Non-toxic
41	C[C@@H]1CC[C@@]2(OC1)O[C@H]1C[C@H]3[C@@H]4CC=C5C[C@@H](O[C@@H]6O[C@H](CO)[C@@H](O)[C@H](O)[C@H]6N)CC[C@]5(C)[C@H]4CC[C@]3(C)[C@H]1[C@@H]2C.Cl	Dose-dependent effect	41	Dose-dependent effect	82	Dose-dependent effect	Non-toxic	Non-toxic	Non-toxic	78.76	Non-toxic
129	CC(=O)N[C@H]1[C@H](O[C@H]2CC[C@@]3(C)[C@@H](CC[C@@H]4[C@@H]3CC(=O)[C@]3(C)[C@@H]5[C@H](C[C@@H]43)O[C@]3(CC[C@@H](C)CO3)[C@H]5C)C2)O[C@H](CO)[C@@H](O)[C@@H]1O	Dose-dependent effect	136	Dose-dependent effect	> 142	Dose-dependent effect	Non-toxic	Non-toxic	Non-toxic	75.59	Non-toxic
